system: Bacillus subtilis; assay: Antibacterial activity against Bacillus subtilis NCIM 2063 at 200 ug/disk after 24 hrs by agar disk diffusion method; format: functional; details: NCIM 2063, 24 h, read-out: IZ
In short: (§1)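 Agar disc diffusion on nutrient agar plates pre-inoculated with each bacterium. Sterile 6 mm filter-paper discs were moistened with compound in DMSO at the stated per-disc amount. Plates were incubated at 37 °C, and the growth-inhibition zone diameter was read after 24 h. Each determination was run in triplicate, and the mean of three independent readings is reported.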

| SMILES | zone of inhibition at 200 µg/disc [mm] |
| --- | --- |
| Cc1ccc(C(=O)CC(C(=O)c2ccc(C)cc2)C2C(N)=NC(=S)N=C2N)cc1 (stereo not drawn) | 24 |
| NC1=NC(=O)N=C(N)C1C(CS(=O)(=O)c1ccc(Cl)cc1)S(=O)(=O)c1ccc(Cl)cc1 (stereo not drawn) | 25 |
| Cc1ccc(C(=O)CC(C(=O)c2ccc(C)cc2)C2C(=N)N(C)C(=O)N(C)C2=N)cc1 (stereo not drawn) | 10 |

system: Curvularia lunata; assay: Antifungal activity against Curvularia lunata NCIM 716 at 200 ug/disk after 48 hrs by agar disk diffusion method; format: functional; details: NCIM 716, 48 h, read-out: IZ
In short: (§2)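 Fungal disc diffusion on nutrient agar plates pre-inoculated with each fungus. 6 mm sterile paper discs carried the compound in DMSO at the stated amount per disc. Plates were held at 37 °C, and inhibition-zone diameter was measured after 48 h. Values are the mean of three independent triplicate readings.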

| SMILES | zone of inhibition at 200 µg/disc [mm] |
| --- | --- |
| Cc1ccc(C(=O)CC(C(=O)c2ccc(C)cc2)C2C(N)=NC(=S)N=C2N)cc1 (stereo not drawn) | 18 |
| NC1=NC(=O)N=C(N)C1C(CS(=O)(=O)c1ccc(Cl)cc1)S(=O)(=O)c1ccc(Cl)cc1 (stereo not drawn) | 23 |
| Cc1ccc(C(=O)CC(C(=O)c2ccc(C)cc2)C2C(=N)N(C)C(=O)N(C)C2=N)cc1 (stereo not drawn) | 16 |

system: Radical scavenging activity; assay: Antioxidant activity assessed as DPPH free radical scavenging activity at 100 uM after 20 mins; format: functional; details: not given
In short: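 DPPH scavenging: compound solutions were added to DPPH in dioxane/ethanol and kept at ambient temperature for 20 min. Absorbance was read at 517 nm. The test–control difference was expressed as percent DPPH radical scavenging.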

| SMILES | inhibition [%] |
| --- | --- |
| Cc1ccc(C(=O)CC(C(=O)c2ccc(C)cc2)C2C(N)=NC(=S)N=C2N)cc1 (stereo not drawn) | 32.3 |
| NC1=NC(=O)N=C(N)C1C(CS(=O)(=O)c1ccc(Cl)cc1)S(=O)(=O)c1ccc(Cl)cc1 (stereo not drawn) | 35.8 |
| Cc1ccc(C(=O)CC(C(=O)c2ccc(C)cc2)C2C(=N)N(C)C(=O)N(C)C2=N)cc1 (stereo not drawn) | 21.7 |

system: Fusarium solani; assay: Antifungal activity against Fusarium solani NCIM 1330 at 200 ug/disk after 48 hrs by agar disk diffusion method; format: functional; details: NCIM 1330, 48 h, read-out: IZ; in short: as §2

| SMILES | zone of inhibition at 200 µg/disc [mm] |
| --- | --- |
| Cc1ccc(C(=O)CC(C(=O)c2ccc(C)cc2)C2C(N)=NC(=S)N=C2N)cc1 (stereo not drawn) | 19 |
| NC1=NC(=O)N=C(N)C1C(CS(=O)(=O)c1ccc(Cl)cc1)S(=O)(=O)c1ccc(Cl)cc1 (stereo not drawn) | 20 |
| Cc1ccc(C(=O)CC(C(=O)c2ccc(C)cc2)C2C(=N)N(C)C(=O)N(C)C2=N)cc1 (stereo not drawn) | 15 |

system: Aspergillus niger; assay: Antifungal activity against Aspergillus niger NCIM 596 at 200 ug/disk after 48 hrs by agar disk diffusion method; format: functional; details: NCIM 596, 48 h, read-out: IZ; in short: as §2

| SMILES | zone of inhibition at 200 µg/disc [mm] |
| --- | --- |
| Cc1ccc(C(=O)CC(C(=O)c2ccc(C)cc2)C2C(N)=NC(=S)N=C2N)cc1 (stereo not drawn) | 16 |
| NC1=NC(=O)N=C(N)C1C(CS(=O)(=O)c1ccc(Cl)cc1)S(=O)(=O)c1ccc(Cl)cc1 (stereo not drawn) | 19 |
| Cc1ccc(C(=O)CC(C(=O)c2ccc(C)cc2)C2C(=N)N(C)C(=O)N(C)C2=N)cc1 (stereo not drawn) | 12 |

system: Bacillus subtilis; assay: Antibacterial activity against Bacillus subtilis NCIM 2063 at 100 ug/disk after 24 hrs by agar disk diffusion method; format: functional; details: NCIM 2063, 24 h, read-out: IZ; in short: as §1

| SMILES | zone of inhibition at 100 µg/disc [mm] |
| --- | --- |
| Cc1ccc(C(=O)CC(C(=O)c2ccc(C)cc2)C2C(N)=NC(=S)N=C2N)cc1 (stereo not drawn) | 21 |
| NC1=NC(=O)N=C(N)C1C(CS(=O)(=O)c1ccc(Cl)cc1)S(=O)(=O)c1ccc(Cl)cc1 (stereo not drawn) | 23 |
| Cc1ccc(C(=O)CC(C(=O)c2ccc(C)cc2)C2C(=N)N(C)C(=O)N(C)C2=N)cc1 (stereo not drawn) | 9 |

system: Klebsiella pneumoniae; assay: Antibacterial activity against Klebsiella pneumoniae NCIM 2957 at 200 ug/disk after 24 hrs by agar disk diffusion method; format: functional; details: NCIM 2957, 24 h, read-out: IZ; in short: as §1

| SMILES | zone of inhibition at 200 µg/disc [mm] |
| --- | --- |
| Cc1ccc(C(=O)CC(C(=O)c2ccc(C)cc2)C2C(N)=NC(=S)N=C2N)cc1 (stereo not drawn) | 20 |
| NC1=NC(=O)N=C(N)C1C(CS(=O)(=O)c1ccc(Cl)cc1)S(=O)(=O)c1ccc(Cl)cc1 (stereo not drawn) | 20 |
| Cc1ccc(C(=O)CC(C(=O)c2ccc(C)cc2)C2C(=N)N(C)C(=O)N(C)C2=N)cc1 (stereo not drawn) | 8 |

system: Staphylococcus aureus; assay: Antibacterial activity against Staphylococcus aureus NCIM 5021 at 200 ug/disk after 24 hrs by agar disk diffusion method; format: functional; details: NCIM 5021, 24 h, read-out: IZ; in short: as §1

| SMILES | zone of inhibition at 200 µg/disc [mm] |
| --- | --- |
| Cc1ccc(C(=O)CC(C(=O)c2ccc(C)cc2)C2C(N)=NC(=S)N=C2N)cc1 (stereo not drawn) | 21 |
| NC1=NC(=O)N=C(N)C1C(CS(=O)(=O)c1ccc(Cl)cc1)S(=O)(=O)c1ccc(Cl)cc1 (stereo not drawn) | 24 |
| Cc1ccc(C(=O)CC(C(=O)c2ccc(C)cc2)C2C(=N)N(C)C(=O)N(C)C2=N)cc1 (stereo not drawn) | 12 |

system: not listed separately; assay: Antioxidant activity assessed as nitric oxide production at 100 uM after 120 mins by Griess reagent method; format: functional; details: not given
In short: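 Nitric oxide assay with Griess read-out. At intervals, 0.5 ml of incubation solution was mixed with 0.5 ml Griess reagent (1% sulfanilamide, 0.1% N-naphthylethylenediamine dihydrochloride, 2% o-phosphoric acid in water). The control received an equal amount of solvent and was handled identically.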

| SMILES | inhibition [%] |
| --- | --- |
| Cc1ccc(C(=O)CC(C(=O)c2ccc(C)cc2)C2C(N)=NC(=S)N=C2N)cc1 (stereo not drawn) | 29.4 |
| NC1=NC(=O)N=C(N)C1C(CS(=O)(=O)c1ccc(Cl)cc1)S(=O)(=O)c1ccc(Cl)cc1 (stereo not drawn) | 35.9 |
| Cc1ccc(C(=O)CC(C(=O)c2ccc(C)cc2)C2C(=N)N(C)C(=O)N(C)C2=N)cc1 (stereo not drawn) | 20.3 |

system: Staphylococcus aureus; assay: Antibacterial activity against Staphylococcus aureus NCIM 5021 at 100 ug/disk after 24 hrs by agar disk diffusion method; format: functional; details: NCIM 5021, 24 h, read-out: IZ; in short: as §1

| SMILES | zone of inhibition at 100 µg/disc [mm] |
| --- | --- |
| Cc1ccc(C(=O)CC(C(=O)c2ccc(C)cc2)C2C(N)=NC(=S)N=C2N)cc1 (stereo not drawn) | 20 |
| NC1=NC(=O)N=C(N)C1C(CS(=O)(=O)c1ccc(Cl)cc1)S(=O)(=O)c1ccc(Cl)cc1 (stereo not drawn) | 22 |
| Cc1ccc(C(=O)CC(C(=O)c2ccc(C)cc2)C2C(=N)N(C)C(=O)N(C)C2=N)cc1 (stereo not drawn) | 10 |

system: Proteus vulgaris; assay: Antibacterial activity against Proteus vulgaris NCIM 2027 at 200 ug/disk after 24 hrs by agar disk diffusion method; format: functional; details: NCIM 2027, 24 h, read-out: IZ; in short: as §1

| SMILES | zone of inhibition at 200 µg/disc [mm] |
| --- | --- |
| Cc1ccc(C(=O)CC(C(=O)c2ccc(C)cc2)C2C(N)=NC(=S)N=C2N)cc1 (stereo not drawn) | 18 |
| NC1=NC(=O)N=C(N)C1C(CS(=O)(=O)c1ccc(Cl)cc1)S(=O)(=O)c1ccc(Cl)cc1 (stereo not drawn) | 19 |
| Cc1ccc(C(=O)CC(C(=O)c2ccc(C)cc2)C2C(=N)N(C)C(=O)N(C)C2=N)cc1 (stereo not drawn) | 9 |

system: Fusarium solani; assay: Antifungal activity against Fusarium solani NCIM 1330 at 100 ug/disk after 48 hrs by agar disk diffusion method; format: functional; details: NCIM 1330, 48 h, read-out: IZ; in short: as §2

| SMILES | zone of inhibition at 100 µg/disc [mm] |
| --- | --- |
| Cc1ccc(C(=O)CC(C(=O)c2ccc(C)cc2)C2C(N)=NC(=S)N=C2N)cc1 (stereo not drawn) | 15 |
| NC1=NC(=O)N=C(N)C1C(CS(=O)(=O)c1ccc(Cl)cc1)S(=O)(=O)c1ccc(Cl)cc1 (stereo not drawn) | 17 |
| Cc1ccc(C(=O)CC(C(=O)c2ccc(C)cc2)C2C(=N)N(C)C(=O)N(C)C2=N)cc1 (stereo not drawn) | 12 |

system: Klebsiella pneumoniae; assay: Antibacterial activity against Klebsiella pneumoniae NCIM 2957 at 100 ug/disk after 24 hrs by agar disk diffusion method; format: functional; details: NCIM 2957, 24 h, read-out: IZ; in short: as §1

| SMILES | zone of inhibition at 100 µg/disc [mm] |
| --- | --- |
| Cc1ccc(C(=O)CC(C(=O)c2ccc(C)cc2)C2C(N)=NC(=S)N=C2N)cc1 (stereo not drawn) | 18 |
| NC1=NC(=O)N=C(N)C1C(CS(=O)(=O)c1ccc(Cl)cc1)S(=O)(=O)c1ccc(Cl)cc1 (stereo not drawn) | 18 |
| Cc1ccc(C(=O)CC(C(=O)c2ccc(C)cc2)C2C(=N)N(C)C(=O)N(C)C2=N)cc1 (stereo not drawn) | 7 |

system: Proteus vulgaris; assay: Antibacterial activity against Proteus vulgaris NCIM 2027 at 100 ug/disk after 24 hrs by agar disk diffusion method; format: functional; details: NCIM 2027, 24 h, read-out: IZ; in short: as §1

| SMILES | zone of inhibition at 100 µg/disc [mm] |
| --- | --- |
| Cc1ccc(C(=O)CC(C(=O)c2ccc(C)cc2)C2C(N)=NC(=S)N=C2N)cc1 (stereo not drawn) | 16 |
| NC1=NC(=O)N=C(N)C1C(CS(=O)(=O)c1ccc(Cl)cc1)S(=O)(=O)c1ccc(Cl)cc1 (stereo not drawn) | 17 |
| Cc1ccc(C(=O)CC(C(=O)c2ccc(C)cc2)C2C(=N)N(C)C(=O)N(C)C2=N)cc1 (stereo not drawn) | 7 |

system: Curvularia lunata; assay: Antifungal activity against Curvularia lunata NCIM 716 at 100 ug/disk after 48 hrs by agar disk diffusion method; format: functional; details: NCIM 716, 48 h, read-out: IZ; in short: as §2

| SMILES | zone of inhibition at 100 µg/disc [mm] |
| --- | --- |
| Cc1ccc(C(=O)CC(C(=O)c2ccc(C)cc2)C2C(N)=NC(=S)N=C2N)cc1 (stereo not drawn) | 15 |
| NC1=NC(=O)N=C(N)C1C(CS(=O)(=O)c1ccc(Cl)cc1)S(=O)(=O)c1ccc(Cl)cc1 (stereo not drawn) | 19 |
| Cc1ccc(C(=O)CC(C(=O)c2ccc(C)cc2)C2C(=N)N(C)C(=O)N(C)C2=N)cc1 (stereo not drawn) | 14 |

system: Aspergillus niger; assay: Antifungal activity against Aspergillus niger NCIM 596 at 100 ug/disk after 48 hrs by agar disk diffusion method; format: functional; details: NCIM 596, 48 h, read-out: IZ; in short: as §2

| SMILES | zone of inhibition at 100 µg/disc [mm] |
| --- | --- |
| Cc1ccc(C(=O)CC(C(=O)c2ccc(C)cc2)C2C(N)=NC(=S)N=C2N)cc1 (stereo not drawn) | 14 |
| NC1=NC(=O)N=C(N)C1C(CS(=O)(=O)c1ccc(Cl)cc1)S(=O)(=O)c1ccc(Cl)cc1 (stereo not drawn) | 16 |
| Cc1ccc(C(=O)CC(C(=O)c2ccc(C)cc2)C2C(=N)N(C)C(=O)N(C)C2=N)cc1 (stereo not drawn) | 10 |
